For assay [1], the system named is Human immunodeficiency virus 1. In words: Antiviral activity against HIV1 NL4-3 infected in human HeLa37 cells assessed as inhibition of viral infectivity after 40 hrs by single round infectivity assay. The class given is functional, organism-based. The conditions noted are these: Human immunodeficiency virus 1, NL4-3, HeLa37, 40 h. The essentials: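 HIV-1 NL4-3 and compound mixed, then added to HeLa37 cells (5×10^4 cells/well) at MOI ~0.005. Infection maintained 40 h. Cells fixed in 75% acetone/25% water and immunostained with human anti-HIV antisera. HIV antigen-positive cells counted and normalized to controls at the same DMSO level (DMSO ≤0.5%). IC50 and IC90 taken from dose-response curves. Triplicates, three independent experiments.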

Assay [2] is described as follows: Cytotoxicity against human HeLa37 cells assessed as cell viability by ATPLite assay. To be noted: for CC50: Homo sapiens, HeLa37, read-out: LC50 (the source's name). The assay is classed as functional. The essentials:
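HeLa37 cells plated and dosed as in the infectivity assay, compounds up to 100 μg/mL, DMSO ≤0.5%. A separate DMSO dose-response (0.05–0.5%) was run, and its effect on viability was subtracted. LC50 and LC90 taken from dose-response. Triplicates, three independent experiments.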
Background: ATP-based viability assays read luminescence as a measure of living cells.

On to `CC(=O)c1c(O)c(C=O)c(O)c2c1OC(C)(C)CC2`, for which, in assay [1], the IC50 (usually the concentration that inhibits the measured activity by half) was 39.8 µM and the IC90 (usually the point of the concentration-response curve where the effect stands at 90%) came to 85.6 µM. Moreover, the CC50 in assay [2] was greater than 100 µM.
The corresponding values for `COc1c(C=O)c(OC)c(C(C)=O)c2c1CCC(C)(C)O2` are 55.3 µM, greater than 100 µM and greater than 100 µM.
The corresponding values for `CC(=O)c1c(O)c2c(c(C(C)=O)c1O)OC(C)(C)CC2` are greater than 100 µM, greater than 100 µM and greater than 100 µM.
For the compound `CC1(C)CCc2c(O)c(C(=O)CC(=O)c3ccccc3)c(O)c(C=O)c2O1`, in assay [1], the IC50 came to 40.7 µM and the IC90 turned out to be 86.6 µM. Further, the CC50 in assay [2] was found to be 84.2 µM.
The corresponding values for `CC1(C)CCc2c(O)c(C=O)c(O)c(C=O)c2O1` are 77.3 µM, greater than 100 µM and greater than 100 µM.
The corresponding values for `CC(=O)c1c(O)c(C=O)c2c(c1O)C=CC(C)(C)O2` are 34.6 µM, 98.2 µM and greater than 100 µM.
`CC(=O)c1c(O)c(C=O)c2c(c1O)CCC(C)(C)O2`: in assay [1], the IC50 turned out to be 30.2 µM and the IC90 is 85 µM. In assay [2], the LC90 turned out to be 258 µM and the CC50 is 145 µM.
